Experimental data published in ChEMBL document CHEMBL5365430, “Structure-Activity Relationship of Truncated 2,8-Disubstituted-Adenosine Derivatives as Dual A2A/A3 Adenosine Receptor Antagonists and Their Cancer Immunotherapeutic Activity” (J Med Chem, 2023).
The source made the active and inactive calls. No cut-off for these calls is given here.

Key:
Adenosine receptor A1 = target: T1, Adenosine receptor A1 (Homo sapiens, UniProt P30542); experiment: Displacement of R-PIA from human A1AR expressed in CHO cell membrane assessed as inhibition constant incubated for 60 mins by liquid scintillation counter analysis; assay type: cell membranes
T1 sequence (P30542 whole entry): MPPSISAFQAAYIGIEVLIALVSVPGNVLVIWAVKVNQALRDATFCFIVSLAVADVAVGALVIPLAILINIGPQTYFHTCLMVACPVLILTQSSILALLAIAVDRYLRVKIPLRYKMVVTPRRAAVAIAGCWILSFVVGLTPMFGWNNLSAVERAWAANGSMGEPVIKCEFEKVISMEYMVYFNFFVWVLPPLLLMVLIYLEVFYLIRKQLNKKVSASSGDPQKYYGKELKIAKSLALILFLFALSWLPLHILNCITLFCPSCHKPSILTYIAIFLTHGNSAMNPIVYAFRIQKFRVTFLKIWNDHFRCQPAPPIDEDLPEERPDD

Adenosine receptor A2a = Adenosine receptor A2a (Homo sapiens, UniProt P29274); experiment: Displacement of […] from recombinant human A2AAR expressed in HEK293 cell membrane assessed as inhibition constant incubated for 60 mins by liquid scintillation counter analysis; assay type: cell membranes
Sequence of Adenosine receptor A2a (P29274 whole entry): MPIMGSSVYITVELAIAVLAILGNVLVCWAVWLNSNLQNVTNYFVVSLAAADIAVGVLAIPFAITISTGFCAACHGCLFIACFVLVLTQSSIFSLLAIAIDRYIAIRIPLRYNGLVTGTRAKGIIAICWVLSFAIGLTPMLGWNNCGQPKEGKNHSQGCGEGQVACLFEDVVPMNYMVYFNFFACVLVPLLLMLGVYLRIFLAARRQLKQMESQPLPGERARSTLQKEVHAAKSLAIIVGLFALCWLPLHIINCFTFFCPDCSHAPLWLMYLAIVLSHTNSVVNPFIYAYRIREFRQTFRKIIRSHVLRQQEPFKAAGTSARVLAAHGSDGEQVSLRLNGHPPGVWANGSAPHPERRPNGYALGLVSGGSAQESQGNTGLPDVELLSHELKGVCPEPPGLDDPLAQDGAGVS

[1] = target: T2, Adenosine receptor A2b (Homo sapiens) (UniProt P29275); experiment: Displacement of DPCPX from recombinant human A2BAR expressed in HEK293 cell membrane at 10 uM incubated for 30 mins by beta scintillation counter analysis relative to control; assay type: cell membranes
T2 sequence (whole entry): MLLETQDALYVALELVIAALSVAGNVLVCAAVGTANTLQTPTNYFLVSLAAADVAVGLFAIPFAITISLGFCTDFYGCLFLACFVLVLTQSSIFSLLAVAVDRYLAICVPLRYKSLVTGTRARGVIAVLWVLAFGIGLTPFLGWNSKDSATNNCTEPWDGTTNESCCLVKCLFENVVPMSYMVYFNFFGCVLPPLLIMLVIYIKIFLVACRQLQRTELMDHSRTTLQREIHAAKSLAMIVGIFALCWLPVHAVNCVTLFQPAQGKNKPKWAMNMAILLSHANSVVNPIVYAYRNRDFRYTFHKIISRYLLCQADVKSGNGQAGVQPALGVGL

Adenosine receptor A3 = target: T3, Adenosine receptor A3 (Homo sapiens, UniProt P0DMS8); experiment: Displacement of I-AB-MEC from human A3AR expressed in CHO cell membrane assessed as inhibition constant incubated for 60 mins by gamma counter analysis; assay type: cell membranes
T3 sequence (P0DMS8 whole entry): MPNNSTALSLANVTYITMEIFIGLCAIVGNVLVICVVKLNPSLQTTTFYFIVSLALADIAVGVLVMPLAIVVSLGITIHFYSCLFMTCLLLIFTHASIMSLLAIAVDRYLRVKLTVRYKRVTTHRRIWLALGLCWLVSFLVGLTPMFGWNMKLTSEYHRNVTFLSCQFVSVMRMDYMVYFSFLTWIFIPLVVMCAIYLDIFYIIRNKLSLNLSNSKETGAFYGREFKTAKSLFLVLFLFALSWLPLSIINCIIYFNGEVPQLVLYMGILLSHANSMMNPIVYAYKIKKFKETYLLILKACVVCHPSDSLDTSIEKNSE

Adenosine receptor A2b = target: T4, Adenosine receptor A2b (Homo sapiens, UniProt P29275); experiment: Displacement of DPCPX from recombinant human A2BAR expressed in HEK293 cell membrane assessed as inhibition constant incubated for 30 mins by beta scintillation counter analysis; assay type: cell membranes
T4 sequence (P29275 whole entry): T2 sequence (whole entry)

[2] = target: Voltage-gated inwardly rectifying potassium channel KCNH2 (Homo sapiens, UniProt Q12809); experiment: Inhibition of hERG expressed in CHO cells at 1 to 10 uM incubated for 300 secs by patch-clamp method; assay type: toxicity, cell-based; details: 5 min, dose 1-10 µM, time 300 sec
Sequence of Voltage-gated inwardly rectifying potassium channel KCNH2 (Q12809 whole entry): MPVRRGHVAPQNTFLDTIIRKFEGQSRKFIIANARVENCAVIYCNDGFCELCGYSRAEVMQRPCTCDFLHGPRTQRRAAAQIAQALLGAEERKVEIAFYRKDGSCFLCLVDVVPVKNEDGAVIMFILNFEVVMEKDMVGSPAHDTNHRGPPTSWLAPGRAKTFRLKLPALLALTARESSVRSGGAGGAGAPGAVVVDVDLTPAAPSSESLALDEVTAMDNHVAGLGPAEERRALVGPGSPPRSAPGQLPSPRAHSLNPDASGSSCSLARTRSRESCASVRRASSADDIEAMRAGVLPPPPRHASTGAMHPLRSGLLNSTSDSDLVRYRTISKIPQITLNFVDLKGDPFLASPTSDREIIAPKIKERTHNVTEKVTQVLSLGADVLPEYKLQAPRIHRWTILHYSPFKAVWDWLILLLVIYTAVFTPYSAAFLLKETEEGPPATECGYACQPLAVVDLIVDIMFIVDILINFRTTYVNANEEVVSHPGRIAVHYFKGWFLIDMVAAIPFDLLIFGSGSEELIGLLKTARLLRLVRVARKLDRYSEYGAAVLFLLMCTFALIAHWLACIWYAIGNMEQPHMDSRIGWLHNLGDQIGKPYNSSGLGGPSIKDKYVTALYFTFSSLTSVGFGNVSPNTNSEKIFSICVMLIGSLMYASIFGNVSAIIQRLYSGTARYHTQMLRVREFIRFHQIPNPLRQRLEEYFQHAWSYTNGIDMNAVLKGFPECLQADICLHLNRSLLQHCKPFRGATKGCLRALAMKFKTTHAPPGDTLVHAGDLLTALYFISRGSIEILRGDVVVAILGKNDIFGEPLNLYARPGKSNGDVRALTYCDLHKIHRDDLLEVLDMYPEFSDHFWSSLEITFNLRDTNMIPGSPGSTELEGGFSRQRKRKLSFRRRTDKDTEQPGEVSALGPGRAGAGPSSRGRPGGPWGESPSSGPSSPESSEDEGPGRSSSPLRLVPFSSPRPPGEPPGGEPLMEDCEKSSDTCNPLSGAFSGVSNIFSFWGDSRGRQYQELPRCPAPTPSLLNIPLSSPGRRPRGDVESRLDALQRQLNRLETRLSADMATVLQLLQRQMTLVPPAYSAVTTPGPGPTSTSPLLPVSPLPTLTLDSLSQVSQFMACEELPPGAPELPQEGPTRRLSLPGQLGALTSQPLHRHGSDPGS

[3] = Clearance in CrljOri:CD1 mouse at 2 mg/kg, iv measured for 24 hrs by LC-MS/MS analysis; assay type: ADME, organism-based; details: in vivo
How it was run: (§1)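 Male CrljOri:CD1 mice, 7 weeks old (about 31.4 g), given single i.v. 2 mg/5 mL/kg or oral 10 mg/10 mL/kg dose in 5% DMSO/40% PEG 400/55% DW, cross-over design (n = 3). Retro-orbital blood taken 5 min (i.v. only) to 24 h into heparinized tubes. Plasma separated at 4 °C, stored at -15 °C, analysed by LC-MS/MS.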

[4] = Tmax in CrljOri:CD1 mouse at 2 mg/kg, iv measured for 24 hrs by LC-MS/MS analysis; assay type: ADME, organism-based; details: in vivo; how it was run: as §1
[5] = AUC (0 to t) in CrljOri:CD1 mouse at 2 mg/kg, iv measured for 24 hrs by LC-MS/MS analysis; assay type: ADME, organism-based; set-up: dose 2 mg/kg, time 24 hrs, route iv; details: in vivo; how it was run: as §1
[6] = Cmax in CrljOri:CD1 mouse at 10 mg/kg, po measured for 24 hrs by LC-MS/MS analysis; assay type: ADME, organism-based; set-up: time 24 hrs, dose 10 mg/kg, route po; details: in vivo; how it was run: as §1
[7] = Tmax in CrljOri:CD1 mouse at 10 mg/kg, po measured for 24 hrs by LC-MS/MS analysis; assay type: ADME, organism-based; details: in vivo; how it was run: as §1
[8] = Half life in CrljOri:CD1 mouse at 10 mg/kg, po measured for 24 hrs by LC-MS/MS analysis; assay type: ADME, organism-based; details: in vivo; how it was run: as §1
[9] = Toxicity in BALB/c mouse implanted with mouse 4T1-Luc cells assessed as adverse effects at 10 mg/kg, ip administered thrice a week for 21 days; assay type: organism-based; details: in vivo, 504 h, time 21 day
How it was run: (§2)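 Mice received 4T1-Luc cells subcutaneously in flank (1 × 10^6 cells, 50:50 PBS/Matrigel), tumors grown 7 days to about 50 mm³, then randomized (n = 5). Vehicle (DMSO/cremophor/normal saline 5:5:90), 10 mg/kg test drug, anti-mouse PD-L1 10 mg/kg, or both given i.p. thrice weekly for 21 days. Tumor volume by caliper (3.14 × L × W × H/6), tumors excised and weighed; toxicity judged by body weight loss.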

[10] = AUC (0 to t) in CrljOri:CD1 mouse at 10 mg/kg, po measured for 24 hrs by LC-MS/MS analysis; assay type: ADME, organism-based; set-up: time 24 hrs, dose 10 mg/kg, route po; details: in vivo; how it was run: as §1
[11] = Toxicity in BALB/c mouse implanted with mouse 4T1-Luc cells assessed as body weight loss at 10 mg/kg, ip administered thrice a week for 21 days in presence of anti-mouse PD-L1; assay type: organism-based; details: in vivo, 504 h, time 21 day; how it was run: as §2
[12] = Toxicity in BALB/c mouse implanted with mouse 4T1-Luc cells assessed as adverse effects at 10 mg/kg, ip administered thrice a week for 21 days in presence of anti-mouse PD-L1; assay type: organism-based; details: in vivo, 504 h, time 21 day; how it was run: as §2
[13] = Antitumor activity against mouse 4T1-Luc cells implanted in BALB/c mouse assessed as tumor growth inhibition at 10 mg/kg, ip administered thrice a week for 21 days relative to control; assay type: functional; details: 504 h, time 21 day, read-out: TGI; how it was run: as §2
[14] = Oral bioavailability in CrljOri:CD1 mouse at 10 mg/kg measured for 24 hrs by LC-MS/MS analysis; assay type: ADME, organism-based; details: in vivo; how it was run: as §1
[15] = Cmax in CrljOri:CD1 mouse at 2 mg/kg, iv measured for 24 hrs by LC-MS/MS analysis; assay type: ADME, organism-based; set-up: time 24 hrs, dose 2 mg/kg, route iv; details: in vivo; how it was run: as §1
[16] = Half life in CrljOri:CD1 mouse at 2 mg/kg, iv measured for 24 hrs by LC-MS/MS analysis; assay type: ADME, organism-based; details: in vivo; how it was run: as §1
[17] = Toxicity in BALB/c mouse implanted with mouse 4T1-Luc cells assessed as body weight loss at 10 mg/kg, ip administered thrice a week for 21 days; assay type: organism-based; details: in vivo, 504 h, time 21 day; how it was run: as §2
[18] = Synergistic antitumor activity against mouse 4T1-Luc cells implanted in BALB/c mouse assessed as tumor growth inhibition at 10 mg/kg, ip administered thrice a week for 21 days in presence of anti-mouse PD-L1 relative to control; assay type: functional; details: 504 h, read-out: TGI, time 21 day; how it was run: as §2
[19] = Volume of distribution at steady state in CrljOri:CD1 mouse at 2 mg/kg, iv measured for 24 hrs by LC-MS/MS analysis; assay type: ADME, organism-based; details: in vivo; how it was run: as §1
4T1-Luc = experiment: Synergistic antitumor activity against mouse 4T1-Luc cells implanted in BALB/c mouse assessed as reduction in tumor growth at 10 mg/kg, ip administered thrice a week for 21 days in presence of anti-mouse PD-L1 by IVIS imaging analysis; assay type: functional, organism-based; details: time 21.0 day
How it was run: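 On final day of the 4T1-Luc i.p. dosing study (n = 5 per group, thrice weekly for 21 days), anesthetized mice were imaged by IVIS 15 min after D-luciferin (150 mg/kg in PBS). Average tumor signal intensity was quantified.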

Compound: CCCCC#Cc1nc(NC)c2nc(-c3cccs3)n([C@@H]3OC[C@@H](O)[C@H]3O)c2n1
- Ki (Adenosine receptor A1): 2310 nM
- Ki (Adenosine receptor A2a): 126 nM
- Activity [1]: 52%
- Ki (Adenosine receptor A3): 2.9 nM

Compound: CNc1nc(NCCc2ccc(O)cc2)nc2c1nc(-c1cccs1)n2[C@@H]1SC[C@@H](O)[C@H]1O
- Ki (Adenosine receptor A2b): 579 nM
- Ki (Adenosine receptor A2a): 917 nM
- Ki (Adenosine receptor A3): 106 nM

Compound: CCCCC#Cc1nc(NCc2cccc(I)c2)c2nc(-c3ccco3)n([C@@H]3SC[C@@H](O)[C@H]3O)c2n1
- Activity [1]: 3%

Compound: CNc1nc(Cl)nc2c1nc(-c1cccs1)n2[C@@H]1SC[C@@H](O)[C@H]1O
- Ki (Adenosine receptor A2a): 955 nM
- Activity [1]: 17%
- Ki (Adenosine receptor A3): 138 nM

Compound: CCCCC#Cc1nc(NCc2cccc(I)c2)c2nc(-c3cccs3)n([C@@H]3SC[C@@H](O)[C@H]3O)c2n1
- Activity [1]: 3%

Compound: CCCCC#Cc1nc(N)c2nc(-c3cccs3)n([C@@H]3OC[C@@H](O)[C@H]3O)c2n1
- inhibition (INH) [2]: Not Active
- clearance [3]: 60.5 mL/min/kg
- Tmax [4]: 4.8 min
- AUCt [5]: 550.95 ng·h/mL
- Cmax [6]: 1241.79 ng/mL
- Tmax [7]: 15 min
- t1/2 [8]: 119 min
- Activity [9]: Non-Toxic
- AUCt [10]: 626.55 ng·h/mL
- Activity [11]: Non-Toxic
- Activity [12]: Non-Toxic
- inhibition in vivo at 10 mg/kg [13]: 15%
- F [14]: 22.81%
- Cmax [15]: 1984.94 ng/mL
- t1/2 [16]: 9.6 min
- Activity [17]: Non-Toxic
- inhibition in vivo at 10 mg/kg [18]: 77%
- Vdss [19]: 0.69 L/kg
- Activity (4T1-Luc): Active

Compound: CCCCC#Cc1nc(NC)c2nc(-c3cccs3)n([C@@H]3SC[C@@H](O)[C@H]3O)c2n1
- Activity [1]: 11%

Compound: O[C@@H]1[C@H](O)CS[C@H]1n1c(-c2cccs2)nc2c(NCc3cccc(I)c3)nc(Cl)nc21
- Ki (Adenosine receptor A2a): 720 nM
- Activity [1]: 17%
- Ki (Adenosine receptor A3): 137 nM

Compound: CCCCC#Cc1nc(NC)c2nc(-c3ccco3)n([C@@H]3SC[C@@H](O)[C@H]3O)c2n1
- Activity [1]: 41%

Compound: Nc1nc(NCCc2ccc(O)cc2)nc2c1nc(-c1cccs1)n2[C@@H]1SC[C@@H](O)[C@H]1O
- Ki (Adenosine receptor A1): 8050 nM
- Ki (Adenosine receptor A2b): 608 nM
- Ki (Adenosine receptor A2a): 946 nM
- Ki (Adenosine receptor A3): 3010 nM

Compound: Nc1nc(Cl)nc2c1nc(-c1cccs1)n2[C@@H]1SC[C@@H](O)[C@H]1O
- Ki (Adenosine receptor A1): 1980 nM
- Ki (Adenosine receptor A2a): 459 nM
- Activity [1]: 62%
- Ki (Adenosine receptor A3): 294 nM
